What all share (format): functional
Assay [1] is filed under the species Mus musculus. Kind of assay: Analgesic activity relative to aspirin as 1 in 8 mice phenylquinone writhing assay. The procedure, abridged: (§1)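 Male mice, 18–20 g, dosed orally with test agent in aqueous vehicle (0.9% NaCl, 0.5% Na carboxymethylcellulose, 0.4% polysorbate 80, 0.9% benzyl alcohol, 97.3% water) 20 min before intraperitoneal phenylquinone. Writhing observed over the following 10 min. Potency relative to aspirin taken from dose-response plots by analysis of variance.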
A general note: Writhing tests count abdominal constrictions after an irritant is injected.

The subject of a further assay is Rattus norvegicus. The experiment in a line: Antiinflammatory activity relative to phenyl butazone as 1 in rat carrageenan paw edema assay. The procedure, abridged:
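Female rats, 80–90 g, six per dose group, at least four dose levels. Test agent given orally 1 h before carrageenan injection into one hind paw, in vehicle of 0.9% NaCl, 0.5% Na carboxymethylcellulose, 0.4% polysorbate 80, 0.9% benzyl alcohol, 97.3% water. Rats killed 4 h after dosing and both hind paws weighed. Potency relative to phenylbutazone from dose-response of % weight increase of treated over untreated paw, by analysis of variance.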
In general terms: In the carrageenan paw model, swelling and tenderness develop within hours.

For assay [2], the species on record is Mus musculus. Kind of assay: Analgesic activity relative to aspirin as 1 in 24 mice phenylquinone writhing assay. The method in brief: as §1
For assay [3], the species on record is Mus musculus. Kind of assay: Analgesic activity relative to aspirin as 1 in 32 mice phenylquinone writhing assay. The procedure, abridged: as §1
The species named for assay [4] is Mus musculus. Kind of assay: Analgesic activity relative to aspirin as 1 in 16 mice phenylquinone writhing assay. The procedure, abridged: as §1

Consider `O=C(O)Cc1ccc2c(c1)NCc1ccccc1C2=O`, for which the Relative activity in the assay listed under Mus musculus [1] is <0.7; in the assay with Rattus norvegicus it was 29.
As for `CC(C(=O)O)c1ccc2c(c1)N(C)Cc1ccccc1C2=O` (centres undefined), the Relative activity in the assay filed under Mus musculus [2] was determined as 1; in the assay on Rattus norvegicus, 11.
Consider `CN1Cc2ccccc2C(=O)c2ccc(CC(=O)O)cc21`, for which the Relative activity is reported as <0.2 in the assay listed under Mus musculus [3] and 7 in the assay with Rattus norvegicus.
For the compound `COc1ccc2c(c1)CNc1cc(CC(=O)O)ccc1C2=O`, the figures for the Relative activity in the assay listed under Mus musculus [1] and with Rattus norvegicus were <0.2 and <0.1, respectively.
For `CC(=O)N1Cc2ccccc2C(=O)c2ccc(CC(=O)O)cc21` the same measures were <0.2 and <0.3.
Consider `COc1ccc2c(c1)CN(C)c1cc(CC(=O)O)ccc1C2=O`, for which the Relative activity is on record as <0.5 in the assay filed under Mus musculus [4] and 6.7 with Rattus norvegicus.
As for `CCN1Cc2ccccc2C(=O)c2ccc(CC(=O)O)cc21`, the Relative activity in the assay listed under Mus musculus [4] is <0.2; in the assay with Rattus norvegicus, 2.3.

The values above are taken from ChEMBL document CHEMBL1121700, “Antiinflammatory 5,6-dihydro-11-oxodibenz[b,e]azepine-3-acetic acids” (1981).
